# Measurements taken from ChEMBL document CHEMBL4190227, “Syntheses, toxicities and anti-inflammation of H2S-donors based on non-steroidal anti-inflammatory drugs” (Eur J Med Chem, 2017).
# What was measured:
# Danio rerio = species: Danio rerio; test: Toxicity in AB zebrafish embryo assessed as rate of embryo malformation at 0.5 to 20 uM measured at 96 hrs post fertilization by stereoscopic dissecting light microscopic analysis relative to DMF; assay type: organism-based; settings: in vivo
# How it was run: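 AB embryos exposed from 4 hpf through 96 hpf to compound or DMF vehicle (1:1000); malformations scored at 96 hpf under stereoscopic dissecting microscope; 100 embryos per group in three replicates; three independent experiments, mean ± SD.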
# [1] = molecular target: T1, Nitric oxide synthase, inducible (Mus musculus) (UniProt P29477); test: Inhibition of iNOS in mouse RAW264.7 cells assessed as reduction in LPS-induced NO production at 50 uM administered for 24 hrs post LPS induction by Griess method relative to control; assay type: cell-based
# T1 sequence (whole entry): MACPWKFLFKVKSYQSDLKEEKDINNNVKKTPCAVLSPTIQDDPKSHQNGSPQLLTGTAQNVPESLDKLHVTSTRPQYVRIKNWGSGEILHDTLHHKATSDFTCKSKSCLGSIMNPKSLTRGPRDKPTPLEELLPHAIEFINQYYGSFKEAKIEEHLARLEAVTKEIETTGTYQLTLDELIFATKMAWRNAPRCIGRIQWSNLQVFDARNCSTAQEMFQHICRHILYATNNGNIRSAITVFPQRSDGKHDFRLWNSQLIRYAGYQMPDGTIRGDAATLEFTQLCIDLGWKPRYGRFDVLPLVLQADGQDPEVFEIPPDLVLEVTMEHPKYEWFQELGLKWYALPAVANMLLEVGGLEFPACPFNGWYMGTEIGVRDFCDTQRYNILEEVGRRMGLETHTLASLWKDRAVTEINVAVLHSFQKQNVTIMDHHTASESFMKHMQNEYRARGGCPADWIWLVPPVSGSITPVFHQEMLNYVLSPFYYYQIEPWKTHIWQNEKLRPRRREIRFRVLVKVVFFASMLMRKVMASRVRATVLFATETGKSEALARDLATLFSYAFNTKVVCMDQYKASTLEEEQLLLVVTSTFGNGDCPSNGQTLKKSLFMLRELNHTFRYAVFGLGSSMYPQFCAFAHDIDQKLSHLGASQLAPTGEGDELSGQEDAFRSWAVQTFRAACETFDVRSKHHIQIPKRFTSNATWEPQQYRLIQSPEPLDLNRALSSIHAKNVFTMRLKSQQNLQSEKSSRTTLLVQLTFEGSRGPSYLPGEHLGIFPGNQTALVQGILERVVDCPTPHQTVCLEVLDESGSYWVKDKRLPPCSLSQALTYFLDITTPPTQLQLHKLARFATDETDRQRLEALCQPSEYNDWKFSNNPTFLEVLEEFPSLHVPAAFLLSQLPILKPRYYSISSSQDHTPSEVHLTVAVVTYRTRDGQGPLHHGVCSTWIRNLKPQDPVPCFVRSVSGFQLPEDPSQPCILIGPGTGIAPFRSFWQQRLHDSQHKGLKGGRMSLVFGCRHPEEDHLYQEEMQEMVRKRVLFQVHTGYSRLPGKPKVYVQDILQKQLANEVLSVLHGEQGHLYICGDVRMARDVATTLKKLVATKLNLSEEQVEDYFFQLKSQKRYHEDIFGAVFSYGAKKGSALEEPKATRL
# How it was run: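 RAW264.7 cells stimulated with LPS 1 μg/mL for 4 h, then compound (10, 50, 100 μM) for 24 h; culture medium reacted with Griess reagents I and II, absorbance 570 nm; nitrite from sodium nitrite standard curve (0–100 μM in medium); four independent experiments, mean ± SD.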
# [2] = Toxicity in AB zebrafish embryo assessed as percentage of embryos alive at 20 uM measured at 120 hrs post fertilization by dissecting light microscopic analysis relative to DMF; assay type: organism-based, Danio rerio; settings: read-out: Activity
# How it was run: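 Wild-type AB zebrafish embryos, collected within 1 h of lights-on and washed in E3 medium, were exposed one embryo per well in 200 μL test solution, with plates sealed against evaporation. There were 100 embryos per group, split into three replicate groups. Mortality was recorded at 24–168 hpf. DMF vehicle (1:1000) served as control. Results are mean ± SD of three replicates.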
smiles,measurement,setting,value
CC(=O)Nc1ccc(OC(=O)CCCCC2CCSS2)cc1 (stereo not drawn),Activity,Danio rerio,3%
same,inhibition,[1],60%
same,"survival at 120 h, 20 µM",[2],41%
